# KCNK3 block = human KCNK3 channel inhibitors, primary screen, CHO cells, FluxOR thallium flux, B-score | Potassium channel subfamily K member 3 (Homo sapiens), O14649 | FluxOR fluorescence; hits give low values | B-score at 10 µM | actives 0.84% (n = 340,000) | AID 602410, 2012;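 active means B-score under library mean minus 4 SD, starting fluorescence ratio at most library mean plus 5 SD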;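 further: more negative B-score means stronger inhibition of thallium flux through KCNK3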
# KCNK9 inh = KCNK9 potassium channel inhibitors, primary screen, HEK293 cells, thallium flux | Potassium channel subfamily K member 9 (Homo sapiens), Q9NPC2 | FluxOR thallium flux fluorescence; hits give low values | B-score at 10 µM | actives 1.2% (n = 310,000) | AID 488922, 2010;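 active means ratio B-score over 3 SD below the library mean, with starting fluorescence within 5 SD of its mean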;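 further: negative B-score means less thallium flux so channel inhibition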
# KCNQ1 act = potentiators or activators of KCNQ1 channel, primary screen, cell-based, thallium flux, high-throughput | actives 0.35% (n = 310,000) | B-score at 10 µM | CHO-K1 KCNQ1, thallium flux FluxOR fluorescence; hits give high values | Potassium voltage-gated channel subfamily KQT member 1 (Homo sapiens), P51787;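 active means fluorescence ratio B-score, a plate-corrected score, at least three library SD, with initial intensity B-score within 5 SD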
# Target sequence (P51787 whole entry, looked up): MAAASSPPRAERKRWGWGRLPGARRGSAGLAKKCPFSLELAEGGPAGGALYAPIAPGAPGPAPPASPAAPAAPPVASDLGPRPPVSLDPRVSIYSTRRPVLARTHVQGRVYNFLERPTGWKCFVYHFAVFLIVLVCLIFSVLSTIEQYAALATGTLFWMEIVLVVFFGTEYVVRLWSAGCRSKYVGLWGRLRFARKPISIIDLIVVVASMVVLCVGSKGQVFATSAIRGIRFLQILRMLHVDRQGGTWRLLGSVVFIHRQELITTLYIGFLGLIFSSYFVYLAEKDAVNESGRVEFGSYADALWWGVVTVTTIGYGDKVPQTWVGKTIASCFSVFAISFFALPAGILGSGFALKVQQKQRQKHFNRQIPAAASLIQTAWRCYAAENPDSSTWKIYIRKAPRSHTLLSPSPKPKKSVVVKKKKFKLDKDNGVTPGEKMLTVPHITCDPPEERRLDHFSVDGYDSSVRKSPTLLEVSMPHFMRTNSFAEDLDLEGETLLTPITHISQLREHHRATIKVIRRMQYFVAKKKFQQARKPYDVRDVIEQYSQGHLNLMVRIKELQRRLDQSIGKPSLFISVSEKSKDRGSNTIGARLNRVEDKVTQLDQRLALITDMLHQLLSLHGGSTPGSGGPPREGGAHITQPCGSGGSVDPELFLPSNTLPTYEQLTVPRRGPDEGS
#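 System: Stable KCNQ1 CHO-K1 line | Incubation: 90 min dye loading and 20 min compound exposure, both at room temperature | Measure: Ratio B score | Medium: Assay buffer for compound exposure, DMSO matched across wells | Compound dosing: Single-concentration screen | Probe or stimulus: K+/Tl+ depolarizing stimulus | Measured by: Kinetic FluxOR fluorescence, 10 s baseline plus 110 s post-stimulus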
# Kir21 block = inhibitors of mouse Kir2.1 inward-rectifier potassium channel. HEK293-Kir2.1, FluxOR thallium flux fluorescence; hits give low values. B-score at 10 µM. actives 0.85% (n = 310,000);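 active means fluorescence ratio B-score at or below minus 3 SD of library scores, with starting-brightness B-score within 2 SD, cut at about -4.2 in these data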;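 further: channel flux triggered by added potassium and thallium sulfate stimulus; B-score of peak minus minimum fluorescence over baseline after thallium stimulus; more negative B-score means stronger Kir2.1 block with less thallium influx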
# KCNQ1 block = inhibitors of human KCNQ1 channel, primary screen, cell-based, thallium flux, high-throughput | Potassium voltage-gated channel subfamily KQT member 1 (Homo sapiens), P51787 | AID 2642, 2010 | actives 1.3% (n = 310,000) | B-score at 10 µM | CHO-K1 KCNQ1, FluxOR thallium flux fluorescence; hits give high values;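 active means compounds whose thallium flux B-score, printed positive for inhibition, exceeds three library SD while starting fluorescence stays within three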;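 further: channel opened by potassium depolarization with thallium stimulus after 20 min compound exposure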
# hERG rescue = hERG rescue from dofetilide block, primary screen, cell-based, CHO-hERG, FluxOR thallium flux, dofetilide IC70 | actives 0.51% (n = 310,000) | dofetilide IC70 present | Voltage-gated inwardly rectifying potassium channel KCNH2 (Homo sapiens), Q12809 | activation (rescue from dofetilide block), less the hit threshold, % at 10 µM;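 active means activation above the mean of controls blocked by dofetilide plus 5 SD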;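 further: thallium influx through hERG after potassium depolarization seen as dye fluorescence rise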
# KCNK9 block conf = KCNK9 potassium channel inhibitors, confirmation, HEK293 cells, thallium flux, duplicate; shares compounds with KCNK9 inh; inhibition, % at 10 µM; actives 43% (n = 4,900); AID 492992, 2010; FluxOR thallium flux fluorescence;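 active means thallium signal inhibited by more than 5 SD of the compound-free buffer control wells, on both duplicate plates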;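 further: 0% = assay buffer control wells without compound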
# Kir21 sel = mouse Kir2.1 channel inhibition, confirmation, selectivity assay for KCNK9 modulator project, cell-based, HEK293, thallium flux; inhibition, % at 10 µM; Kir2.1 cells, FluxOR thallium flux fluorescence; shares compounds with KCNK9 inh; actives 4% (n = 4,900);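 active means thallium signal drop more than 5 SD beyond the mean of the no-compound control wells, seen in both duplicate plates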;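 further: signal is fluorescence rise after thallium addition divided by baseline fluorescence; plate controls were assay buffer only for no effect and full block by chlorpromazine control for full effect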
# HEK293 Tl ctr = thallium flux in non-induced HEK293 cells, confirmation, counter-screen for KCNK9 inhibitor project, cell-based, second counter screen, non-induced KCNK9-HEK293. shares compounds with KCNK9 inh. FluxOR thallium flux. inhibition, % at 10 µM. actives 40% (n = 4,900);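 active means thallium signal drop beyond 5 SD of the untreated control mean, on both duplicate plates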;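 further: plate controls were buffer only IC0 wells for no effect and SID17386958 at its maximal inhibitory level for full effect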
# KCNK3 inh conf = retest of human KCNK3 channel inhibitors, confirmation, CHO cells, FluxOR thallium flux, triplicate | shares compounds with KCNK3 block | actives 99% (n = 2,400) | ratio percent of control, % at 10 µM | FluxOR fluorescence; 0% buffer, 100% carvedilol maximal block;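 active means ratio percent of control, averaged over triplicates, above buffer control mean plus 5 SD, cut at about 64% in these data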;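 further: ratio is the fluorescence rise from min to max over baseline after thallium stimulus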
# KCNK3 uninduced = thallium flux inhibition in non-induced cells, primary screen, counter-screen for KCNK3 inhibitor project, cell-based, non-induced KCNK3 line, FluxOR thallium, triplicate | actives 40% (n = 2,400) | thallium flux ratio (lower = more inhibition) at 10 µM | non-induced KCNK3 parental cells; hits give low values | shares compounds with KCNK3 block;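 active means thallium flux ratio, averaged over three wells, more than 5 SD below the buffer control mean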;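 further: host cells are CHO cells without KCNK3 induction; ratio is peak minus trough fluorescence over baseline then normalized to buffer controls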
# * = called active by the depositor; i = inactive; x = not tested or not shown. Hits are enriched below; roughly 3.7% of the tested compounds scored in any of these assays.
SMILES,KCNK3 block,KCNK9 inh,KCNQ1 act,Kir21 block,KCNQ1 block,hERG rescue,KCNK9 block conf,Kir21 sel,HEK293 Tl ctr,KCNK3 inh conf,KCNK3 uninduced
Cc1nn(S(=O)(=O)c2cccs2)c(C)c1Sc1ccc([N+](=O)[O-])cc1,-12*,-11*,i,0.61,i,-13,54%*,i,28%*,120*,0.16*
CC(C)c1ccc(CN2CCN(S(=O)(=O)c3ccc(Cl)s3)CC2)cc1,i,x,x,x,x,x,x,x,x,x,x
O=C(COc1ccc2ccccc2c1Br)Nc1ccncc1,i,i,i,-2.5,i,-4,x,x,x,x,x
O=S(=O)(c1ccc(Br)s1)N1CCC(Cc2ccccc2)CC1,-9.1*,i,i,0.89,i,-19,i,i,i,100*,i
COc1cccc(OCC(O)CN2CCc3ccccc3C2)c1 (stereo not drawn),i,i,i,-0.16,i,-4,x,x,x,x,x
CCN(CC)C(=O)C1CCCN(c2ccc([N+](=O)[O-])cc2/C=N/NC(=O)c2cccc(Br)c2)C1 (stereo not drawn),i,-12*,i,0,i,-8,42%*,i,32%*,134*,0.13*
C=CCSc1nc(N)c(C(=O)Nc2ccccc2OC)cc1C(=O)Nc1ccccc1,-11*,-8.7*,i,0.43,i,-9,27%*,i,i,107*,i
CCCCCOC(=O)c1ccc(NC(=O)c2ccco2)cc1,i,-12*,i,0.1,i,-7,49%*,i,i,123*,0.15*
CCCS(=O)(=O)N1CCN=C1SCc1cccc2ccccc12,i,i,i,-0.84,i,-12,i,i,i,x,x
COC(=O)c1ccc(CSc2nc(-c3ccco3)cc(C(F)(F)F)n2)o1,i,-11*,i,0.76,i,-9,38%*,i,45%*,115*,0.15*
CCOc1ccccc1NC(=O)C(Sc1ccccc1)c1ccccc1 (stereo not drawn),-8.7*,-8.4*,i,2.8,i,-16,i,i,40%*,95*,0.15*
Cc1noc(C)c1NC(=O)Nc1cccc2c1O[C@@H](CN(C)Cc1ccc3c(c1)OCO3)[C@@H](C)CN([C@H](C)CO)C2=O,i,x,x,x,x,x,x,x,x,x,x
Cc1c(N=C2N=C(NC(=O)c3cccs3)c3ccccc32)c(=O)n(-c2ccccc2)n1C,-9.9*,-9.2*,i,0.88,i,-17,56%*,i,56%*,141*,0.1*
N#CC1(Cc2ccccc2)c2ccccc2C=CN1C(=O)c1ccccc1 (stereo not drawn),i,-9.8*,i,0.72,6*,-19,46%*,i,31%*,x,x
CCCCNC(=O)c1onc(CSc2ccc(C(C)C)cc2)c1C(=O)O,i,i,i,0.2,i,-13,i,i,i,x,x
CN(C1CCCCC1)S(=O)(=O)c1ccc(=S)[nH]c1,i,x,x,x,x,x,x,x,x,x,x
Cc1onc(-c2ccccc2)c1CNS(=O)(=O)c1ccc(F)cc1F,i,i,i,-4,i,-11,x,x,x,x,x
CC(C)OC(=O)CSc1nc(Cc2ccccc2)nc2ccccc12,-11*,-15*,i,-0.52,i,-24,58%*,36%*,38%*,97*,i
Cc1cc(Cl)c2oc(C(=O)N(C)CCc3cnn(C)c3)c(C)c2c1,i,i,i,-1.9,i,-5,x,x,x,x,x
Cc1ccc(C)c(OCC(O)CN2CCC(CN3C(=O)c4cccc5cccc(c45)C3=O)CC2)c1 (stereo not drawn),i,i,i,-0.68,i,-22,i,i,i,x,x
CCOC(=O)C1CCN(Cc2ccc(OC)c(C)c2OC)CC1,i,i,i,0.23,i,-5,x,x,x,x,x
COc1ccc(-c2c[n+]3c(n2-c2ccccc2)CCCCC3)cc1,i,i,i,-0.86,i,-18,x,x,x,x,x
CCOC(=O)CCSc1nc2c(c(C(F)(F)F)c1C#N)CCC2,i,i,i,0.12,i,4,i,i,i,x,x
O=C(c1ccco1)N(CCC(c1ccccc1)c1ccco1)Cc1ccc(F)cc1 (stereo not drawn),-11*,-14*,i,-4.4*,i,-19,66%*,40%*,31%*,95*,0.15*
COc1ccccc1NS(=O)(=O)c1ccc(C)c(NC(=O)C2CCCO2)c1 (stereo not drawn),i,x,x,x,x,x,x,x,x,x,x
O=C(Cc1cccs1)Nc1cccc(-c2nnc(-c3ccco3)o2)c1,-10*,-9.3*,i,0.02,i,-1,i,i,26%*,115*,i
CCOC(=O)COc1c(OC)cc(Cl)cc1C1Nc2ccccc2C(=O)N1c1cccc(C)c1 (stereo not drawn),-9.7*,-9.1*,i,2.1,i,-12,48%*,i,38%*,111*,i

# High-throughput results as filed in PubChem.
